An excerpt weighted towards active compounds, which were near 5.1% of everything screened.
STAT3 blocker: inhibitors of IL-6 induced STAT3 signaling. inhibition, % at 5.5 µM. 190,000 compounds, 0.89% hits. U3A cells, IL-6 STAT3-luciferase reporter, luminescence; host cell line lacks STAT1;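 active means inhibition above the mean inhibition across all screened compounds plus 3 SD, cut at about 44% in these data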
APP 5'UTR act: activates APP 5'UTR luciferase reporter; activation, % at 2 µM; 190,000 compounds, 1% hits; AID 1276; SH-SY5Y APP 5'UTR luciferase reporter, luminescence; zero percent = DMSO vehicle wells;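 active means activation above a set limit, based on mean plus 3 SD of controls, cut at about 140% in these data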
STAT3 activator: activators of IL-6 induced STAT3 signaling | activation (% of control), % at 5.6 µM | AID 871 | 190,000 compounds, 0.91% hits | U3A cells, IL-6 STAT3-luciferase reporter, luminescence; 100% = signal with IL-6 EC80 alone;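 active means activation above the screen-wide mean of compound activation plus 3 SD, cut at about 130% in these data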
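Material: STAT1-lacking human U3A cells, STAT3 luciferase reporter | Benchmarks: IL-6-only wells as 100% reference | Probe or stimulus: IL-6 (33 ng/mL) | Timing: Compound 1 h, then IL-6 6 h at 37 °C | Detection: Luminescence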
STAT1 act: STAT1 signaling activation; NIH 3T3 STAT1-luciferase reporter, IFN-gamma, luminescence; 100% = IFN-gamma alone, no compound; AID 932; 200,000 compounds, 2.6% hits; activation (% of control), % at 5.5 µM;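 active means activation above the screen-wide mean activation plus 3 SD, cut at about 130% in these data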
NF-kB expr up: NF-kB expression increase, human neuronal cells | NF-kB reporter expression; active compounds read high | fold change at 12.5 µM | 190,000 compounds, 1.6% hits; in the data active means fold change above about 3.3
STAT1 blocker: inhibitors of IFN-gamma induced STAT1 signaling. NIH 3T3 STAT1-luciferase reporter, luminescence. 200,000 compounds, 0.35% hits. AID 920. inhibition, % at 5.5 µM;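 active means inhibition above a set limit, the mean inhibition across all tested compounds plus 3 SD, cut at about 34% in these data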
Each line names hits and unclear results; the compound was inactive in the other large screens.

O=C(/C=C/Nc1ccccc1)c1ccc(Oc2ncccn2)cc1	STAT1 act 156, NF-kB expr up 3.5
O=C(c1ccc(F)cc1)n1ccc(-c2cnc(-c3ccccc3)s2)n1	STAT1 act 136, NF-kB expr up 3.6
O=c1c(Cc2ccc(Cl)cc2)c(O)ccn1Cc1cccs1	none
CNc1ccccc1C(=O)OCC(=O)c1ccc(F)cc1	STAT1 act 132
Cc1ccc(C(=O)Nc2ncc(Cc3ccc(F)cc3)s2)o1	NF-kB expr up 7.9
O=C(NN=C1CCCCCCCCCCC1)c1ccccc1F	none
CC(=O)Nc1ccc(CN2CCc3c([nH]c4ccccc34)C2c2ccccn2)cc1 (stereo not given)	none
O=C(NCc1ccc(Cl)cc1)c1cnn2ccccc12	STAT1 act 131.0
CSc1nc(-c2ccccc2)[nH]c(=S)c1C(C)=O	STAT3 activator 132.9
Cc1nc2c(-c3ccc(F)cc3)cnn2c2c1CCC2	STAT1 act 130
CC(C)N=Cc1c(O)[nH]c2ccccc12	none
Nc1cccc(CCc2nc3cc4ccccc4cc3[nH]2)c1	STAT1 act 131, NF-kB expr up 4.2
COc1ccc(-c2nnc(N(C)C(=O)C3CCOC3)s2)cc1 (stereo not given)	APP 5'UTR act 157
COCCn1c(C)cc(C(=O)COC(=O)c2cncc(Br)c2)c1C	STAT1 act 136
O=[N+]([O-])c1ccc2nc(/C=C/c3ccc(Cl)cc3)[nH]c2c1	APP 5'UTR act 136
COc1ccc(C(=O)N=c2sc3ccccc3n2C)cc1	APP 5'UTR act 163, STAT3 activator 134, STAT1 act 141, NF-kB expr up 8.1
c1ccc(OCCOc2ncnc3sccc23)cc1	STAT1 act 131
CCOCC(=O)Nc1nc2ccc(C)cc2s1	NF-kB expr up 3.44
CCOc1ccc2c(c1)OC(c1ccc(C)cc1)(C(F)(F)F)NC2=O (stereo not given)	NF-kB expr up 4.2
O=C(CN1CCCCC1)Nc1ccc(Br)cc1[N+](=O)[O-]	none
COc1ccc2[nH]c3c(=O)n4c(nc3c2c1)SCC4	none
COc1ccc(CC(=O)Nc2cccc(-c3ccc4nnc(C)n4n3)c2)cc1OC	none
CNc1nc(-c2ccccn2)nnc1-c1ccccc1	NF-kB expr up 13
CN1C(=O)COc2ccc(C(=O)c3oc4ccccc4c3-c3cnc4c(c3)COc3ccccc3-4)cc21	none
COc1cccc(-n2c(SCC(=O)N3CCCC3)nc3c([nH]c4ccccc43)c2=O)c1	STAT3 activator 141.9 (no result: NF-kB expr up)
Cc1ccc(OCc2ccc(C(=O)Nc3nc4ccccc4n3C)o2)c([N+](=O)[O-])c1	none
Nc1nc(Nc2ccc(Cl)cc2)nc2ccccc12	STAT3 blocker 62, NF-kB expr up 6
CN1CCN(CC(=O)Nc2nc(-c3ccccc3)cs2)CC1	none
COC(=O)Cc1c(OC)ccn(CCc2c[nH]c3ccccc23)c1=O	STAT1 act 136.1
CCOC(=O)C(Nc1ccc2ccccc2c1)C(=O)OCC	STAT3 activator 136
C=CCOC(=O)/C(=C\c1ccccc1)NC(=O)c1ccc(C)cc1	STAT1 act 132
COC(=O)c1cc(OC)c(OC)c(OC)c1[N+](=O)[O-]	none (no result: STAT3 blocker, STAT3 activator, STAT1 act, NF-kB expr up, STAT1 blocker)
Nc1c(C(=O)Nc2ccccc2F)sc2nc(-c3ccco3)ccc12	APP 5'UTR act 140.5
N#Cc1c(/N=C/C=C/c2ccccc2)sc2c1CCCC2	none
CCOC(=O)c1ccc(N/C=C/C(=O)c2ccco2)cc1	NF-kB expr up 5.2
Cc1nc2ccccc2c2c1C(=O)N(c1cccc(C(=O)O)c1)C2=O	none
COCCn1c(C)cc(C(=O)COC(=O)c2c(C)nn(Cc3ccccc3)c2C)c1C	none
CCOC(=O)c1ccc(NC(=O)COc2ccc(S(=O)(=O)NC(C)(C)C)cc2)cc1	none
Cc1cc(C)c[n+](-c2nc3ccccc3nc2C(=C=[N-])C#N)c1	NF-kB expr up 4.4
O=C(Nc1nc2ccc(F)cc2s1)C1CCCO1 (stereo not given)	STAT1 act 146, NF-kB expr up 3.9
O=C(Nc1ccccc1)Nc1ccc2ncoc2c1	STAT1 act 132.4
COCCN(C(=O)c1ccccc1OC)c1nnc(C)s1	STAT3 activator 134
Cc1c(C(=O)N2c3ccccc3Sc3ccccc32)cccc1[N+](=O)[O-]	none
COc1ccccc1OCc1nc2ccccc2[nH]1	STAT1 act 132, NF-kB expr up 4
C(=C\c1nc2ccccc2[nH]1)/c1ccccc1	STAT3 blocker 82, APP 5'UTR act 192, STAT1 blocker 43
Cc1ccc(-c2nnc(SCC(N)=O)n2C)cc1	none
CCOc1cc(C(=O)OCC(=O)c2cc(C)n(CC3CCCO3)c2C)ccc1OCC(=O)N1CCOCC1 (stereo not given)	none
Nc1nc(COc2ccc(F)cc2Cl)nc(N2CCCCC2)n1	none
CCc1ccc(-c2nc(CCl)cs2)cc1	STAT1 act 147
Cc1cc(N2CCN(C(c3ccccc3)c3ccccc3)CC2)n2ncnc2n1	none
O=C(Nc1cccnc1Cl)c1noc2c1CCc1ccccc1-2	STAT1 act 135
Cc1csc(NC(=O)/C=C/c2ccco2)n1	STAT1 act 147
Cc1ccccc1NC(=O)C(C)O/N=C/c1cccc([N+](=O)[O-])c1 (stereo not given)	none
O=C(Nc1nccs1)c1ccc(-c2cccc([N+](=O)[O-])c2)o1	STAT1 act 143
CCOC(=O)C(C)On1c(-c2ccccc2)nc2ccc([N+](=O)[O-])cc21 (stereo not given)	STAT1 act 132
COc1ccc(C(=O)NNC(=O)CSc2ccccc2)cc1	none
Cn1c(=O)oc2cc(S(=O)(=O)NCCC(=O)N3CC=C(c4ccccc4)CC3)ccc21	none
COc1ccc(-c2ccc(-c3nnn(CC(C)=O)n3)cc2)cc1	STAT1 act 133
CCc1ccc2nc(N)sc2c1	none
O=C(Nc1nc(-c2ccc(Cl)s2)cs1)c1ccco1	STAT1 act 129.5
COc1ccc(CCNCC2C(Oc3ccc(Cl)cc3)C(=O)N2c2ccccc2C)cc1OC (stereo not given)	none
Oc1ccc(/C=N/Nc2ncc(Br)cn2)c(O)c1	NF-kB expr up 5
CC(=O)c1cccc(NC(=O)c2ccc(-c3ccccc3[N+](=O)[O-])o2)c1	NF-kB expr up 4
COc1ccccc1CN=C1Nc2ccccc2CS1	none
Cc1cc(C(=O)CSc2nc3ccccc3o2)c(C)n1C1CC1	STAT1 act 136
O=C(CSc1nc2nn(-c3ccccc3)c(=O)c-2c2n1CCCCC2)NCCc1ccccc1	none
CCOC(=O)Cc1c(C)nc(SC)[nH]c1=O	none (no result: NF-kB expr up)
Cn1c(C(C#N)C(=O)Cc2cccc3ccccc23)nc2ccccc21 (stereo not given)	none
CC(=O)N1N=C(c2ccco2)CC1c1ccc(C)cc1 (stereo not given)	none
CC(=O)c1cnc2cc(C)nn2c1C	none

Bioassay records from PubChem.
